Source: ChEMBL document CHEMBL4373718, “Germacrane Sesquiterpenoids as a New Type of Anticardiac Fibrosis Agent Targeting Transforming Growth Factor β Type I Receptor” (J Med Chem, 2019)
Calls of active or inactive are those of the source. The rule behind the calls is not given here.

Key:
[1] = target: T1, TGF-beta receptor type-1 (Rattus norvegicus) (UniProt P80204); test: Inhibition of TGFbeta1 receptor in TGFbeta1-stimulated Sprague-Dawley rat cardiac fibroblasts assessed as reduction in alpha-SMA expression measured after 12 hrs by Western blot analysis
T1 sequence (whole entry): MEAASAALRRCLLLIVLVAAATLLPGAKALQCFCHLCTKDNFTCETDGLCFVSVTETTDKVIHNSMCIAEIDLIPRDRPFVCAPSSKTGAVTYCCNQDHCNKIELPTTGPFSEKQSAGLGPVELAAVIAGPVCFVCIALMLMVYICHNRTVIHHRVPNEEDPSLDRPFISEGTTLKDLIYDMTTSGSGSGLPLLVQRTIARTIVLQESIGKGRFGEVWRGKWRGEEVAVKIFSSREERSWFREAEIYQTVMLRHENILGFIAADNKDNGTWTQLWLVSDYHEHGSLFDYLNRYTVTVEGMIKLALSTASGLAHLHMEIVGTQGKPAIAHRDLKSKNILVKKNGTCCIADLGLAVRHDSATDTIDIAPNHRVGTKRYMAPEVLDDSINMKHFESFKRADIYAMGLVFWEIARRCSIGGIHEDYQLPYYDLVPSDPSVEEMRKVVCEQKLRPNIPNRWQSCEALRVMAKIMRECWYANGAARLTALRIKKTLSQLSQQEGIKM
Summary of the method: (§1)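 Primary rat cardiac fibroblasts (passages 2–4, 3×10^5 per well) treated with compound plus 10 ng/mL TGFβ1 for 12 h; tested at 2.5, 5 and 10 µM. Lysates run on 10% SDS-PAGE (30 µg protein), probed for FN, α-SMA and collagen I/III, and quantified by densitometry against GAPDH. N=3 independent experiments.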

Rattus norvegicus [2] = test: Antifibrotic activity in abdominal aortic constriction Sprague-Dawley rat model of cardiac fibrosis assessed as fractional shortening at 5 mg/kg, ip administered once daily for 4 weeks measured post-last dose by echocardiography (reference value: 48.17 +/- 4.69%); type: functional
[3] = target: T1, TGF-beta receptor type-1 (Rattus norvegicus); test: Inhibition of TGFbeta1 receptor in TGFbeta1-stimulated Sprague-Dawley rat cardiac fibroblasts assessed as reduction in Smad2 phosphorylation at 10 uM measured after 5 to 30 mins by Western blot analysis
Rattus norvegicus [4] = test: Antifibrotic activity in abdominal aortic constriction Sprague-Dawley rat model of cardiac fibrosis assessed as reduction in Smad2 phosphorylation in heart at 5 mg/kg, ip administered once daily for 4 weeks measured post-last dose by Western blot analysis; type: functional, organism-based
Summary of the method: (§2)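 AAC rats dosed ip daily for 4 weeks, n=8 per group. Hearts homogenized in lysis buffer with protease and phosphatase inhibitors and spun at 12,000 rpm for 30 min at 4 °C. Nuclear and cytoplasmic fractions prepared with a kit. Protein measured by BCA; 30 µg run on 10% SDS-PAGE, transferred to PVDF and immunoblotted; bands quantified by densitometry.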

TGF-beta receptor type-1 = target: T2, TGF-beta receptor type-1 (Homo sapiens, UniProt P36897); test: Inhibition of recombinant human N-terminal GST-tagged TGFbeta1 receptor (80 to end residues) expressed in baculovirus infected Sf9 insect cells using casein as substrate measured after 2 hrs by ADP-Glo assay
T2 sequence (P36897 whole entry): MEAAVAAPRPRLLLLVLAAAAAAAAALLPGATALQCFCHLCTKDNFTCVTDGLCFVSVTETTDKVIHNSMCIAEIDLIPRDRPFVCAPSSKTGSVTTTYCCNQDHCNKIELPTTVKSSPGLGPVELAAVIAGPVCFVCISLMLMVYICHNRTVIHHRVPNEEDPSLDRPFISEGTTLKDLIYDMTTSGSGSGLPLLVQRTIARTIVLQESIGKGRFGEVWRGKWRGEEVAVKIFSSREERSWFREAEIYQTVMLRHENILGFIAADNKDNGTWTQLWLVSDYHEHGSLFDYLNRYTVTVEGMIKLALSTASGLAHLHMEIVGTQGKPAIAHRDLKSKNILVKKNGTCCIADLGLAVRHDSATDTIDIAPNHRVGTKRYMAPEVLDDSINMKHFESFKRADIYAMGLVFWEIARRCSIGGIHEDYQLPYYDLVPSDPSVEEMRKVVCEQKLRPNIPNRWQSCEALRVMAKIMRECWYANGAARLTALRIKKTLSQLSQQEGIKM

Rattus norvegicus [5] = test: Antifibrotic activity in abdominal aortic constriction Sprague-Dawley rat model of cardiac fibrosis assessed as reduction in Smad3 nuclear translocation in heart at 5 mg/kg, ip administered once daily for 4 weeks measured post-last dose by Western blot analysis; type: functional, organism-based; summary of the method: as §2
[6] = target: T1, TGF-beta receptor type-1 (Rattus norvegicus); test: Inhibition of TGFbeta1 receptor in TGFbeta1-stimulated Sprague-Dawley rat cardiac fibroblasts assessed as reduction in Smad2 nuclear translocation at 10 uM measured after 5 mins by Western blot analysis
Summary of the method: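 Primary rat cardiac fibroblasts treated with 10 µM compound plus 10 ng/mL TGFβ1 for 5 min. Nuclear and cytosolic fractions separated with a kit and Smad2/Smad3 measured by Western blot.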

[7] = target: T1, TGF-beta receptor type-1 (Rattus norvegicus); test: Inhibition of TGFbeta1 receptor in TGFbeta1-stimulated Sprague-Dawley rat cardiac fibroblasts assessed as reduction in Smad3 phosphorylation at 10 uM measured after 5 to 30 mins by Western blot analysis
[8] = target: T1, TGF-beta receptor type-1 (Rattus norvegicus); test: Inhibition of TGFbeta1 receptor in TGFbeta1-stimulated Sprague-Dawley rat cardiac fibroblasts assessed as reduction in collagen 3 expression measured after 12 hrs by Western blot analysis; summary of the method: as §1
[9] = target: T1, TGF-beta receptor type-1 (Rattus norvegicus); test: Inhibition of TGFbeta1 receptor in TGFbeta1-stimulated Sprague-Dawley rat cardiac fibroblasts assessed as reduction in fibronectin expression at 50 uM measured after 12 hrs by Western blot analysis
Summary of the method: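 Screen in primary rat cardiac fibroblasts: compounds at 50 µM or 10 µM given with 10 ng/mL TGFβ1 for 12 h. FN measured by Western blot with GAPDH loading control and densitometry. N=3 independent experiments.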

[10] = target: T1, TGF-beta receptor type-1 (Rattus norvegicus); test: Inhibition of TGFbeta1 receptor in TGFbeta1-stimulated Sprague-Dawley rat cardiac fibroblasts assessed as reduction in collagen 1 mRNA expression at 2.5 to 10 uM measured after 12 hrs by qRT-PCR analysis
Summary of the method: (§3)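 Primary rat cardiac fibroblasts (3×10^5 per well) treated with compound plus 10 ng/mL TGFβ1 for 12 h. Total RNA extracted and target transcripts measured by SYBR Green qRT-PCR, normalized to GAPDH.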

[11] = target: T1, TGF-beta receptor type-1 (Rattus norvegicus); test: Inhibition of TGFbeta1 receptor in TGFbeta1-stimulated Sprague-Dawley rat cardiac fibroblasts assessed as reduction in alpha-SMA mRNA expression at 2.5 to 10 uM measured after 12 hrs by qRT-PCR analysis; summary of the method: as §3
Rattus norvegicus [12] = test: Antifibrotic activity in abdominal aortic constriction Sprague-Dawley rat model of cardiac fibrosis assessed as systolic left ventricular internal diameter at 5 mg/kg, ip administered once daily for 4 weeks measured post-last dose by echocardiography (reference value: 3.99 +/- 0.41 mm); type: functional
[13] = target: TGF-beta receptor type-2 (Homo sapiens) (UniProt P37173); test: Inhibition of recombinant human N-terminal GST-tagged TGFbeta2 receptor (190 to end residues) expressed in baculovirus infected Sf9 insect cells up to 100 uM using MBP as substrate measured after 2 hrs by ADP-Glo assay
Summary of the method: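 Recombinant human TβRII produced in Sf9 cells. Compound serially diluted from DMSO and incubated with enzyme, 50 µM ATP and 0.1 g/L MBP for 2 h at room temperature. Kinase activity read as ADP generated.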

Chain of TGF-beta receptor type-2 (Homo sapiens) (P37173 whole entry): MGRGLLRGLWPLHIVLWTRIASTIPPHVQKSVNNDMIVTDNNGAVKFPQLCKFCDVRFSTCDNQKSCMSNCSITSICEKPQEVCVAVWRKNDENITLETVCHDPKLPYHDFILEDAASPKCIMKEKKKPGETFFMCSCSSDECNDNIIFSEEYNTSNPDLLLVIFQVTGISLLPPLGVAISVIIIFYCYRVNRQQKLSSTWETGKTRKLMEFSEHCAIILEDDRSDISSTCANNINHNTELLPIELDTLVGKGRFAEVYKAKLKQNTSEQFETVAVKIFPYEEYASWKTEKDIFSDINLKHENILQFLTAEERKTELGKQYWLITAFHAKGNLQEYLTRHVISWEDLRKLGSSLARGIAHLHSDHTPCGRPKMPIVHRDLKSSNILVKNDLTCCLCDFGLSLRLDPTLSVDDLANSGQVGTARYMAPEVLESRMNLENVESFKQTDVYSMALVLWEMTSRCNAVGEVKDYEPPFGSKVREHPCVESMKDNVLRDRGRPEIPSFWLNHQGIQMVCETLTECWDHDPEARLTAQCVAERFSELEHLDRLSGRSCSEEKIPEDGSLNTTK

- inhibition [1]: Dose-dependent effect
- inhibition [3]: Active
- IC50 (TGF-beta receptor type-1): 0.0149 µM
- inhibition [6]: Active
- inhibition [7]: Active
- inhibition [8]: Dose-dependent effect
- fibronectin reduction (active/not active) [9]: Active
- inhibition [10]: Active
- inhibition [11]: Active
- inhibition [13]: inactive
SMILES: C=C(C)[C@@H]1C/C=C(\C)C(=O)CCC2=C[C@@H]1OC2=O
- Activity (Rattus norvegicus [2]): 42.54%
- Activity (Rattus norvegicus [4]): Active
- Activity (Rattus norvegicus [5]): Active
- Activity (Rattus norvegicus [12]): 4.74 mm
